SR-BI uptake up: activators of SR-BI mediated HDL lipid uptake | CHO ldlA[mSR-BI] cells, DiI-HDL uptake fluorescence, 3 h; 100 = double the neutral-control signal | activation, % at 12.5 µM | hit rate 0.096% among 320,000;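 active = mean replicate activation of at least 60% and every replicate at or above 60%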;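 also: 0% = median plate neutral-control signal and 100% = twice that signal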
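Material: SR-BI-overexpressing, LDLR-lacking CHO cells | Dosing: Single compound concentration, delivered by pin transfer | Probe or stimulus: Labelled HDL, 10 µg/mL | Signal: Bottom-read cell fluorescence after medium removal, ex 550/em 595 nm | Schedule: 3 h, 37 °C | Evaluation: HDL uptake via cellular fluorescence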
CAL PDZ FP-1: inhibitors of human CAL PDZ peptide binding. purified CAL PDZ, TMR-peptide fluorescence polarization, 1 h. inhibition, % at 20 µM. hit rate 0.02% among 330,000. AID 504414;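 active = highest replicate inhibition of at least 40%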;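 also: plate controls were DMSO neutral control wells for no effect and unlabeled competitor peptide control wells for full effect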
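Control set: unlabelled peptide and DMSO controls / Material: purified CerCALP PDZ construct / Timing: 1 h incubation at room temperature before polarization reading / Doses: 20 µM, one dose / Detection: fluorescence polarization (mP)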
SR-BI DiI inh: mouse SR-BI HDL lipid transfer inhibition; Q61009; ldlA[mSR-BI] CHO cells, DiI-HDL uptake fluorescence, 3 h; inhibition, % at 12.5 µM; hit rate 0.96% among 320,000;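 active = mean replicate inhibition of at least 70% and a set share of replicates each scoring 70 or more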;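 also: 0% = median of neutral control wells and 100% = median of positive control wells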
CAL PDZ FP-2: blocks peptide binding to the human CAL PDZ domain. hit rate 0.92% among 300,000. Q9HD26. inhibition, % at 24.9 µM. purified CAL PDZ, TMR-peptide fluorescence polarization, 1 h;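 active = mean inhibition of at least 30% with at least half of replicates also reaching 30%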;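 also: 0% = DMSO neutral control and 100% = excess unlabeled competitor peptide PRC23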
ATG4B inhibitor: inhibitors of human ATG4B cysteine protease; Q9Y4P1; ATG4B cleavage of LC3-PLA2, NBD-HPC fluorescence, 1 h; inhibition, % at 8.33 µM; hit rate 0.51% among 340,000; in the data active = inhibition above about 40%
Target sequence (Q9Y4P1 whole entry, looked up): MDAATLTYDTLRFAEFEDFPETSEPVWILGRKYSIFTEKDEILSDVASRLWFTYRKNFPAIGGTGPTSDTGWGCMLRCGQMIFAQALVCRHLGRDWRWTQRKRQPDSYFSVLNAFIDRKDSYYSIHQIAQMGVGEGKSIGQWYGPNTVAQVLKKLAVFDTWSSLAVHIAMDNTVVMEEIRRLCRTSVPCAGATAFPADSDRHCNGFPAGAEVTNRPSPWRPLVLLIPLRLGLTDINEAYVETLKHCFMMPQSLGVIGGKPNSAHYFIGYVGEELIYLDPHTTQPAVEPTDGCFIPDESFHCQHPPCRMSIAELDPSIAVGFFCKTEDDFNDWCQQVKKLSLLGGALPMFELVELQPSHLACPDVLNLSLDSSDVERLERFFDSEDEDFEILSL
Starred values were filed as active, the others as inactive; nt = no result given. Compounds with a hit are over-represented: about 2.3% of the library has one in this group of screens.

SMILES	SR-BI uptake up	CAL PDZ FP-1	SR-BI DiI inh	CAL PDZ FP-2	ATG4B inhibitor
CC1CCc2sc(NC(=O)c3ccc(N4C(=O)CCC4=O)cc3)c(C(N)=O)c2C1 (stereo not given)	-59	0	59	-1	2
Fc1ccc(-c2cc(-c3nnc4n3CCCCC4)c3ccccc3n2)cc1	-34	0	34	3	-11
O=C(COc1ccc(/C=N/NS(=O)(=O)c2ccccc2)cc1)Nc1cccc(Cl)c1	-75	-1	75*	-5	-17
Cc1cc2c(cc1S(=O)(=O)CCC(=O)NCCc1ccccc1)OCC(=O)N2	-13	-1	13	nt	4
COc1ccc(/C=C/C(=O)Oc2cccc(/C=N/NC(=O)c3cccc(F)c3)c2)cc1	-73	-3	73*	-1	-11
COc1cccc(CNS(=O)(=O)c2ccc3c(c2)oc(=O)n3C)c1	-4	-1	4	3	1
Cc1cccc2c(=O)cc(C)n(CC(N)=O)c12	16	-1	-16	-1	2
CCCCc1ccc(NC(=S)Nc2ccc(Nc3ccc(OC)cc3)cc2)cc1	-81	-1	81*	-2	-1
COc1ccc(-c2nc(C#N)c(NCc3ccc(F)cc3)o2)cc1OC	-74	nt	74*	0	-2
Cc1ccccc1CC(=O)NC1CCCc2ccccc21 (stereo not given)	-11	2	11	-3	4
CC(C)NC(=O)COC(=O)c1cc(=O)[nH]c2ccccc12	32	0	-32	17	6
CCCC(=O)Nc1ccc(N2CCN(C(=O)CCC)CC2)cc1	0	-1	0	39*	-22
CCOC(=O)N1CCC(=C(C#N)C(=O)Nc2cc(OC)ccc2OC)CC1	5	0	-5	31*	-7
Cc1ccc(-c2cc(C(F)F)nc(NCc3cccs3)n2)cc1	6	0	-6	-1	27
Cc1cc(CN(C)C(=O)C2CCC(=O)N(CCc3ccccc3)C2)n[nH]1 (stereo not given)	20	-2	-20	35*	5
CCOc1ccc(C2CC(=O)N(Nc3ccc([N+](=O)[O-])cc3[N+](=O)[O-])C2=O)cc1 (stereo not given)	12	0	-12	-4	-11
CCCCNC(=S)N1CCN(c2ccccc2Cl)CC1	10	1	-10	75*	15
O=C(CN1C(=O)COc2ccccc21)NCCCN1CCN(Cc2ccccc2)CC1	23	-4	-23	-1	-19
Cn1c(SCC(N)=O)nnc1-c1ccc(S(=O)(=O)N2CCCC2)cc1	32	0	-32	42*	5
Cc1oc2nc(SCC(=O)NC3CCCCC3)nc(N)c2c1C	389*	nt	-388	-1	-3
COC(=O)c1cc(NC(=O)CC2NCCNC2=O)cc(C(=O)OC)c1 (stereo not given)	-13	4	13	-2	-3
CC(=O)c1ccccc1NC(=O)COC(=O)CN1C(=O)C2CCCCC2C1=O (stereo not given)	3	-1	-3	40*	-4
COc1ccc(CCNC(=O)c2ccc(CNS(=O)(=O)c3cccc(Cl)c3)cc2)cc1OC	-81	-1	81*	-1	-18
COc1ccc(Nc2nc(N(C)c3ccccc3)nc(N)c2[N+](=O)[O-])cc1	138*	0	-138	-2	-2
CC1CCCCC12NC(=O)N(CC(=O)OCc1cccc(F)c1)C2=O (stereo not given)	8	0	-8	56*	-1
SMILES	SR-BI uptake up	CAL PDZ FP-1	SR-BI DiI inh	CAL PDZ FP-2	ATG4B inhibitor
COc1cc(N)c(Cl)cc1C(=O)N[C@H]1CCN(CCCOc2ccc(F)cc2)C[C@H]1OC	-75	-1	75*	1	-17
O=C(NC(=S)NC1CCCCC1)c1ccc(F)cc1	-3	-1	3	44*	0
CC(C)(Oc1ccc(Cl)cc1)C(=O)OCc1nc2ccsc2c(=O)[nH]1	27	-2	-27	-1	-5
Cc1ccc(C(=O)NNC(=O)c2ccc3ccccc3c2O)cc1	-111	-1	111*	1	4
CC1=NNC(=O)C1CC(=O)N/N=C/c1sccc1C (stereo not given)	0	-2	0	nt	-2
COc1cc(/C=C(\C#N)C(=O)Nc2ccc(SC(F)F)cc2)cc(OC)c1OC	-86	0	86*	10	-5
CSc1nc2[nH]c(=O)n(O)c(=O)c2n1Cc1ccccc1	1	0	-1	-3	-4
COc1cccc(/C=N/NC(=O)N/N=C/c2cccc(OC)c2O)c1O	-83	-1	83*	-7	0
CCN1C(=O)N(C)[C@@H](c2ccccc2)C(C(C)=O)=C1C	8	0	-8	-4	13
Cc1c(C(=O)N2CCOCC2)c(S(=O)(=O)Nc2cccc(F)c2)c(C)n1C	6	0	-6	-3	13
CC1C(=O)C(C)C(c2cccc(Br)c2)NC1c1cccc(Br)c1 (stereo not given)	-4	-1	4	-7	-2
Cc1ccc(NC(=S)N(CCN2CCOCC2)Cc2cc3cc4c(cc3[nH]c2=O)OCCO4)cc1	-4	-2	4	-3	-15
COc1cc(C(=O)Oc2cc(C)cc(C)c2)cc(OC)c1OC	-77	-1	77*	-1	12
O=C1CSC(c2ccccc2[N+](=O)[O-])N1CCc1ccccc1 (stereo not given)	-5	0	5	70*	-6
Cn1cccc1-c1cc(C(=O)O)[nH]n1	-3	0	3	41*	-6
Cc1ccc(C)c(S(=O)(=O)N2CCCOC2CNC(=O)C(=O)NCCc2ccco2)c1 (stereo not given)	-24	1	24	69*	3
CC12CCC3c4cc(CN5CCOCC5)c(O)cc4CCC3C1CCC2=O (stereo not given)	-31	0	31	-6	-4
CCOC(=O)c1ccc(Nc2nc(C)nc3c2nnn3Cc2ccccc2)cc1	-48	-1	48	-3	-1
Cc1cc2cc3c(cc2nc1SCC(=O)OC(C)C)OCO3	-78	-3	78*	3	1
COc1ccc2sc(-c3ccc(N(C)C)cc3)c(C#CCCO)c2c1	-96	0	96*	0	-16
CCn1c2ccccc2c2cc(NC(=O)c3ccc(C)c([N+](=O)[O-])c3)ccc21	-15	-2	15	-1	-7
Cc1sc(NC(=O)C2CSC3(C)CCC(=O)N23)nc1-c1ccccc1 (stereo not given)	-13	-1	13	-1	-12
ON=C1C2CC=C(c3ccccc3)C1CCC2 (stereo not given)	-1	-1	1	-1	2
COc1ccccc1NC(=O)c1sc2nc(N3CCOCC3)c3c(c2c1N)CCCC3	nt	-1	84*	nt	-2
CCCOc1ccc(-c2c(C(=O)N/N=C/c3ccc(C)o3)nnn2-c2nonc2N)cc1	-78	-3	78*	-3	-1

From PubChem
